The source of these data is ChEMBL document CHEMBL1157968, “Chemical and cytotoxic constituents from the leaves of Cinnamomum kotoense” (2006).

Molecules are shown by their SMILES.

What all share (assay type): functional
In experiment [1] the test system is HeLa. Nature of the experiment: Cell cycle arrest in human HeLa cells pretreated with 5 uM cyclosporin A for 1 hr assessed as subG1 phase accumulation at 100 uM after 24 hrs by FACS. The method, boiled down: (§1)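 HeLa cells pretreated for 1 h with the listed agent (10 mM GSH ethyl ester, 10 µM dexamethasone, 10 µM pifithrin, 100 µM Boc-Asp(OMe)-fmk or 5 µM cyclosporin A), then given 100 µM compound for 24 h. Cells fixed in PBS-MeOH, stained with PI/RNase and analysed by flow cytometry for DNA content. At least three experiments, one representative shown.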
Background: A flow cytometer gives signals particle by particle.

Experiment [2] has as its system HeLa. Nature of the experiment: Induction of apoptosis in human HeLa cells assessed as number of cells with decreased mitochondrial membrane potential at 100 uM after 9 hrs by measuring rhodamine 123 fluorescence intensity. On the set-up: scale not given: the % may be the effect or the level left. The method, boiled down:
(§2)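 Cells in DMEM/10% FCS, medium renewed at 80% confluence, then 100 µM agent (0.1% DMSO final) for 1–24 h. Stained with 5 µM rhodamine 123 for 30 min in the dark, washed, trypsinized and resuspended in PBS; flow cytometry, percentage of cells with weak rhodamine 123 staining (reduced ΔΨm); at least three experiments, representative shown.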

The test system of experiment [3] is HeLa. In words: Induction of apoptosis in human HeLa cells assessed as increase in intracellular hydrogen peroxide level at 100 uM after 3 hrs by FACS relative to untreated control. The method, boiled down:
(§3)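 HeLa cells at 80% confluence were refed and exposed to 100 µM for 1, 3 or 24 h. They were loaded with 10 µM DCFH-DA for 30 min in the dark, trypsinized and resuspended in PBS. DCF fluorescence was measured by flow cytometry and expressed as fold versus untreated cells. At least three experiments.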

Experiment [4] deals with HeLa. In words: Induction of apoptosis in human HeLa cells assessed as increase p53 expression at 100 uM after 12 hrs by FACS. Summed up: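 Cells at 60% confluence were exposed to 100 µM for 0–24 h. Floating and adherent cells were fixed in 1% paraformaldehyde (15 min, 4 °C) and permeabilized in 70% EtOH. They were stained with FITC-anti-p53 monoclonal antibody for 1 h at 37 °C, then with PI/RNase. Flow cytometry gave the percentage of p53-positive cells.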

The subject of experiment [5] is HeLa. In words: Induction of apoptosis in human HeLa cells assessed as increase caspase 3/7 activities at 100 uM after 3 hrs by FACS relative to control. The method, boiled down:
(§4)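 After 3–24 h exposure at 100 µM, HeLa cells were trypsinized. 1 × 10^6 cells in DMEM were mixed 1:1 with Z-DEVD-R110 substrate reagent and incubated 1 h at 37 °C, then washed. Released R110 read per cell by flow cytometry (ex 488/em 520 nm) and expressed as fold over untreated cells. At least three runs.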

Experiment [6] deals with HeLa. In words: Cell cycle arrest in human HeLa cells assessed as G2/M phase accumulation at 100 uM after 24 hrs by FACS. Summed up: (§5)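 HeLa cells seeded 5 × 10^5 per dish 48 h ahead in DMEM with 10% FCS, then exposed to compound for 24 h (DMSO 0.1% final). Adherent and floating cells pooled, fixed in PBS-MeOH (1:2) at 4 °C for at least 18 h, and stained with PI (50 µg/mL) plus RNase A for 30 min at room temperature. Flow cytometry at 488 nm excitation, doublets gated out; phase percentages taken from DNA histograms.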

For experiment [7], the system named is HeLa. Nature of the experiment: Cell cycle arrest in human HeLa cells assessed as subG1 phase accumulation at 50 uM after 24 hrs by FACS. The method, boiled down: as §5
For experiment [8], the system named is HeLa. In words: Induction of apoptosis in human HeLa cells assessed as increase in intracellular hydrogen peroxide level at 100 uM after 1 hr by FACS relative to untreated control. The method, boiled down: as §3
Experiment [9] relates to HeLa. In words: Cell cycle arrest in human HeLa cells pretreated with 5 uM cyclosporin A for 1 hr assessed as G1 phase accumulation at 100 uM after 24 hrs by FACS. The method, boiled down: as §1
Experiment [10] has as its system HeLa. Nature of the experiment: Induction of apoptosis in human HeLa cells assessed as number of cells with decreased mitochondrial membrane potential at 100 uM after 6 hrs by measuring rhodamine 123 fluorescence intensity. Details: scale not given: the % may be the effect or the level left. Summed up:
as §2

Experiment [11] relates to HeLa. Nature of the experiment: Cell cycle arrest in human HeLa cells assessed as G2/M phase accumulation at 50 uM after 24 hrs by FACS. The method, boiled down:
as §5

Experiment [12] concerns HeLa. In words: Induction of apoptosis in human HeLa cells pretreated with 5 uM cyclosporin A for 1 hr at 100 uM after 24 hrs by TUNEL assay. The method, boiled down: (§6)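 HeLa in DMEM/10% FCS, untreated or pretreated 1 h with listed inhibitor, then 100 µM agent (0.1% DMSO final) for 24 h. Pooled cells fixed in 1% paraformaldehyde (30 min, 4 °C), 70% EtOH (30 min, −20 °C); strand breaks labelled with TdT/fluorescein-BrdUTP (1 h, 37 °C), PI/RNase counterstain; flow cytometry, % apoptotic cells; ≥3 experiments.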

In experiment [13] the test system is HeLa. Nature of the experiment: Cell cycle arrest in human HeLa cells pretreated with 100 uM Boc-Asp(OMe)-fmk for 1 hr assessed as G2/M phase accumulation at 100 uM after 24 hrs by FACS. Summed up:
as §1

Experiment [14] relates to HeLa. Nature of the experiment: Cell cycle arrest in human HeLa cells pretreated with 5 uM cyclosporin A for 1 hr assessed as S phase accumulation at 100 uM after 24 hrs by FACS. Summed up: as §1
Experiment [15] deals with HeLa. Nature of the experiment: Induction of apoptosis in human HeLa cells assessed as increase p53 expression at 100 uM after 6 hrs by FACS. Summed up: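 HeLa seeded at 5 × 10^5 cells/dish 48 h before, in DMEM with 10% FCS; medium renewed at 60% confluence, then 100 µM agent (0.1% DMSO final) for 0–24 h. Pooled floating and adherent cells fixed in 1% paraformaldehyde (15 min, 4 °C), permeabilized in 70% EtOH (30 min, 4 °C), then FITC-conjugated mouse anti-p53 mAb (1 h, 37 °C), PI/RNase counterstain; flow cytometry, % p53-positive cells; ≥3 experiments.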

The test system of experiment [16] is HeLa. Nature of the experiment: Induction of apoptosis in human HeLa cells assessed as increase in intracellular glutathione-depleted cell population at 25 uM after 24 hrs by FACS. The method, boiled down:
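HeLa cells at 80% confluence got fresh medium and were exposed for 24 h. Adherent and floating cells were pooled, adjusted to (1-2) × 10^6/mL and stained with 25 µM CMF-DA for 30 min at 37 °C. After washing, flow cytometry scored the percentage of GSH-negative cells. At least three experiments.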

Experiment [17] deals with HeLa. In words: Cell cycle arrest in human HeLa cells assessed as G1 phase accumulation at 100 uM after 24 hrs by FACS. Summed up: as §5
For experiment [18], the system named is HeLa. In words: Induction of apoptosis in human HeLa cells pretreated with 10 uM pifithrin-alpha for 1 hr at 100 uM after 24 hrs by TUNEL assay. The method, boiled down:
as §6

In experiment [19] the test system is HeLa. Nature of the experiment: Cell cycle arrest in human HeLa cells pretreated with 10 uM Dexamethasone for 1 hr assessed as subG1 phase accumulation at 100 uM after 24 hrs by FACS. The method, boiled down: as §1
Experiment [20] concerns HeLa. Nature of the experiment: Induction of apoptosis in human HeLa cells assessed as increase caspase 3/7 activities at 100 uM after 9 hrs by FACS relative to control. Summed up:
as §4

Experiment [21] concerns HeLa. Nature of the experiment: Induction of apoptosis in human HeLa cells assessed as increase in intracellular peroxide level at 100 uM after 3 hrs by FACS relative to untreated control. The method, boiled down: as §3
The test system of experiment [22] is HeLa. In words: Induction of apoptosis in human HeLa cells pretreated with 10 mM glutathione ethyl ester for 1 hr at 100 uM after 24 hrs by TUNEL assay. The method, boiled down:
as §6

On to `CCCCCCCCCCCCC/C=C(/C(=O)OC)[C@@H](O)C(C)=O` [SECOKOTOMOLIDE A], for which the Activity in the experiment on HeLa [1] is 61.2%; with HeLa [2], 42.4%; in the experiment with HeLa [4] it was 2.3%; with HeLa [6], 31%; in the experiment on HeLa [7], 61.2%; with HeLa [9], 47.7%. In addition, the Activity amounted to 23% in the experiment on HeLa [10]; 29% with HeLa [11]; 54.5% in the experiment on HeLa [12]; 25.7% in the experiment with HeLa [13]; 14.4% with HeLa [14]; 3.2% in the experiment with HeLa [15]. Moreover, the Activity in the experiment with HeLa [16] worked out at 49%; in the experiment on HeLa [17], 65.2%; in the experiment on HeLa [18], 57.3%; in the experiment on HeLa [19], 47.7%; with HeLa [22], 5.43%. In addition, the “fold change (FC)” value with HeLa [3] was 2.9; with HeLa [5], 3.5; in the experiment with HeLa [8] it was 3.4; in the experiment with HeLa [20] it was 9.9; in the experiment on HeLa [21], 2.9.
